The text below walks through data of ChEMBL document CHEMBL1121618, “Thymidine phosphorylase. Substrate specificity for 5-substituted 2'-deoxyuridines” (J Med Chem, 1980).

The structures appear in SMILES notation.

The nature of this test: Ratio of Vmax to that of dThd (Vmax = 0.14). In outline: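 Continuous UV assay of phosphorolysis by a dThd phosphorylase preparation. Initial rates were followed at each nucleoside's Δλmax, the wavelength of maximal nucleoside/base absorbance difference determined per substrate, and converted using Δεmax. Nucleoside was varied from 60–320 μM in 0.1 M potassium phosphate (pH 6.0) with limiting enzyme at 25.0 °C. Vmax was expressed relative to dThd in the same assay.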

Take `O=c1[nH]c(=O)n([C@H]2C[C@H](O)[C@@H](CO)O2)cc1Cl`: the Vmax is 4.2.
Regarding `O=c1[nH]c(=O)n([C@H]2C[C@H](O)[C@@H](CO)O2)cc1I`, the Vmax came out at 3.85.
As for `O=c1[nH]c(=O)n([C@H]2C[C@H](O)[C@@H](CO)O2)cc1Br`, the Vmax was 3.51.
To `O=c1[nH]c(=O)n([C@H]2C[C@H](O)[C@@H](CO)O2)cc1C(F)(F)F` belongs 8.53.
To `N#Cc1cn([C@H]2C[C@H](O)[C@@H](CO)O2)c(=O)[nH]c1=O` belongs 0.74; to `CCc1cn([C@H]2C[C@H](O)[C@@H](CO)O2)c(=O)[nH]c1=O`, 0.79; to `O=c1[nH]c(=O)n([C@H]2C[C@H](O)[C@@H](CO)O2)cc1F`, 3.42.
To `O=Cc1cn([C@H]2C[C@H](O)[C@@H](CO)O2)c(=O)[nH]c1=O` belongs 1.46; to `O=c1ccn([C@H]2C[C@H](O)[C@@H](CO)O2)c(=O)[nH]1`, 0.88; to `C/C=C/c1cn([C@H]2C[C@H](O)[C@@H](CO)O2)c(=O)[nH]c1=O`, 0.57.
In the case of `O=c1[nH]c(=O)n([C@H]2C[C@H](O)[C@@H](CO)O2)cc1CO`, the Vmax is 0.6.
In the case of `Cc1cn([C@H]2C[C@H](O)[C@@H](CO)O2)c(=O)[nH]c1=O` it was 1.
Take `C=CCc1cn([C@H]2C[C@H](O)[C@@H](CO)O2)c(=O)[nH]c1=O`: the Vmax came out at 0.76.
